A short description of this experiment: Aggregates forming ability by dynamic light scattering(DLS). The essentials: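 Compound from 10 mM DMSO stock diluted into filtered KPi (5, 50 or 500 mM); dynamic light scattering at 90° detector angle, 25 °C, argon-ion laser at 514.4 nm (helium-neon 632.8 nm for dyes absorbing at 514.4 nm). Mean particle diameter by cumulant analysis; scattering intensity recorded. Each value from four or more independent measurements.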
Turning to `Oc1ccc(-c2csc(Nc3ccc(F)cc3F)n2)cc1O`, the DLS Concentration worked out at 300 µM.

For `Nc1c(/N=N/c2ccc(-c3ccc(/N=N/c4cc(S(=O)(=O)O)c5ccccc5c4N)cc3)cc2)cc(S(=O)(=O)O)c2ccccc12`, the DLS Concentration turned out to be 750 µM.

The compound `O=C1Nc2ccccc2/C1=C\c1ccc2c(c1O)CCCC2` had a DLS Concentration of 40 µM.

Turning to `OB(O)c1cc2ccccc2s1`, the DLS Concentration stood at 100 µM.

With `O=C(O)c1cc(-c2ccc(Cl)cc2)nc(-c2ccc(Sc3ccc(Cl)cc3)cc2)c1`, the DLS Concentration was determined as 50 µM.

Compound `CC(C)(C)c1ccc(-c2cc(C(=O)O)cc(-c3ccc(Cl)c(Cl)c3)n2)cc1` showed a DLS Concentration of 50 µM.

In turn, `Cc1ccc(-c2cc(C(=O)O)cc(-c3ccc4ccccc4c3)n2)cc1` came in with a DLS Concentration of 500 µM.

Regarding `O=C1C2C(C(=O)N1Nc1ccc([N+](=O)[O-])cc1[N+](=O)[O-])[C@@]1(Cl)C(Cl)=C(Cl)[C@]2(Cl)C1(Cl)Cl` (stereo not given in full), the DLS Concentration was 15 µM.

Compound `O=C1C(I)=CC(=C(c2cc(I)c(O)c(I)c2)c2ccccc2C(=O)O)C=C1I` displayed a DLS Concentration of 10 µM.

On to `CCCCc1ccc(-c2cc(C(=O)O)cc(-c3ccc(Cl)cc3)n2)cc1`, for which the DLS Concentration turned out to be 50 µM.

Turning to `Cc1cc(Cl)cc2c1C(=O)/C(=C1/Sc3cc(Cl)cc(C)c3C1=O)S2`, the DLS Concentration is 20 µM.

Turning to `Oc1ccc(/N=N/c2cccc(Br)c2)cc1`, the DLS Concentration was found to be 500 µM.

`O=C(N/N=C/c1ccccc1O)C(=O)N/N=C/c1ccccc1O` yielded a DLS Concentration of 10 µM.

`Oc1ccc(/N=N/c2ccc(Br)cc2)cc1` returned a DLS Concentration of 10 µM.

In turn, `O=C(O)c1cc(-c2ccc(Cl)cc2)nc(-c2ccc(-c3ccccc3)cc2)c1` yielded a DLS Concentration of 80 µM.

For the compound `COc1ccc2c(c1)CC[C@@H]1[C@@H]2CC[C@]2(C)[C@@H](NCCCc3ccccc3)CC[C@@H]12`, the DLS Concentration was determined as 100 µM.

Compound `CC(C)(C)c1cc(/C=C2/C(=O)Nc3ncccc32)cc(C(C)(C)C)c1O` registered a DLS Concentration of 10 µM.

Take `CC(C)c1ccc(/C=C2/C(=O)Nc3ccccc32)cc1`: the DLS Concentration was 10 µM.

Take `CCCCCCC(Oc1ccc(S(=O)(=O)c2ccc(OCc3ccccc3)cc2)cc1)C(=O)O` (stereo not given): the DLS Concentration was found to be 500 µM.

`Oc1oc(/C=N/c2ccc(Oc3ccccc3)cc2)c2ccccc12` showed a DLS Concentration of 100 µM.

For `CC(C)CC(Oc1ccc(OC(=O)c2cc(-c3ccc(Cl)cc3)nc(-c3ccc(Cl)cc3)c2)cc1)C(=O)O` (stereo not given), the DLS Concentration is 50 µM.

`CN(C)c1ccc(/C=C2/C(=O)Nc3ccccc32)cc1` registered a DLS Concentration of 30 µM.

`COC1CC[C@@]2(C)[C@@H](CC[C@@H]3[C@@H]2[C@@H](O)C[C@]2(C)[C@@H](NCCN)CC[C@@H]32)C1` (stereo not given in full) came in with a DLS Concentration of 100 µM.

`O=C(O)COc1ccc(/N=N/c2ccc3cc(Br)ccc3c2O)cc1` displayed a DLS Concentration of 20 µM.

Turning to `O=S(=O)(O)c1cccc2cccc(Nc3ccccc3)c12`, the DLS Concentration came to 1000 µM.

For the compound `O=C(Nc1nnc(Sc2nc3cc(Cl)ccc3s2)s1)c1cccs1`, the DLS Concentration was 15 µM.

`COc1ccc2c(c1)CC[C@@H]1[C@@H]2CC[C@]2(C)[C@@H](NCCNc3ccc([N+](=O)[O-])cn3)CC[C@@H]12`: the DLS Concentration came out at 40 µM.

`O=C1OC2(c3cc(I)c(O)c(I)c3Oc3c2cc(I)c(O)c3I)c2c(Cl)c(Cl)c(Cl)c(Cl)c21` registered a DLS Concentration of 500 µM.

The compound `O=C1Nc2ccccc2/C1=C/c1ccc(-c2cccs2)s1` showed a DLS Concentration of 20 µM.

As for `C(=C1c2ccccc2-c2ccccc21)C1CCCNC1` (stereo not given), the DLS Concentration came out at 100 µM.
